# Experimental data of several laboratories.
# Compare with care: the assays were run in different laboratories.
# Target: Histamine H1 receptor (HRH1, Homo sapiens, UniProt P35367)
# Technique: radioligand
Structure (SMILES),test,conditions,Ki [nM]
CN1CCC(=C2c3ccccc3CCc3ccccc32)CC1,cell-free assay,,0.251
O=C1CCCc2cc(OCc3ccc(OCCCN4CCCCC4)cc3)ccc21,ligand displacement,cell membranes,1970
O=C1NC(c2ccccc2)(c2ccccc2)C(=O)N1CCCN1CCCCC1,ligand displacement,cell membranes,6310
CN1CCN(C2c3ccccc3C=Cc3ccccc32)CC1,cell-free assay,,2
CCCCCCCNCCCc1ccc([N+](=O)[O-])cc1,ligand displacement,,9200
O=C1CCCc2cc(OCCCN3CCCCC3)ccc21,ligand displacement,cell membranes,3470
CN1CCC(=C(c2ccccc2)c2ccccc2)CC1,cell-free assay,,3.16
CNc1nc2cc(OCCCCN3CCC(c4cccc(Cl)c4Cl)CC3)ccc2s1,ligand displacement,,28
CCCNc1nc2ccccc2n1Cc1ccc(Cl)cc1,cell-free assay,,6.2
Clc1ccc(CCCOCCCN2CCCCC2)cc1,ligand displacement,cell membranes,> 10000
O=C1CCCc2ccc(OCCCN3CCCCC3)cc21,ligand displacement,cell membranes,3720
CN(C)CCOC1c2ccccc2CCc2ccccc21,cell-free assay,,1.26
CN(C)c1ccc(/C=C2\CCc3ccc(OCCCN4CCCCC4)cc3C2=O)cc1,ligand displacement,cell membranes,2140
Cc1nc2cc(OCCCCN3CCN(c4cccc(Cl)c4Cl)CC3)ccc2s1,ligand displacement,,57
